Bioassay records as filed in PubChem.
pCIP destab: p/CIP protein destabilization. Q05BA5. F442A p/CIP-EGFP cells, EGFP fluorescence, 16 h. decrease of EGFP signal, % at 10 µM. actives 0.01% (n = 290,000). AID 1984;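 active means EGFP signal decrease of at least 30% at 10 µM or well 3 SD below plate mean, unless failing retest; inactive means the rest, including hits failing retest or dose response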
Fh CTSL1 inh: cathepsin L1 inhibition, PFM18AAP counter-screen. inhibition, % at 5.96 µM. recombinant F. hepatica cathepsin L1, Z-Leu-Arg-MCA fluorescence. actives 0.49% (n = 300,000);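 active means inhibition above the mean of all tested compounds plus 3 SD, set per screening campaign, cut at about 17% in these data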
Cardio protect: protects H9c2 cardiomyocytes from peroxide injury; protection from H2O2 cell death, % at 20 µM; H2O2 injury protection, ATPLite, 2 h; actives 0.63% (n = 360,000);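 active means compounds giving at least 50% protection of heart cells from peroxide-induced death in the single-dose screen, raw or plate-pattern-corrected value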
T cruzi repl: blocks replication of Trypanosoma cruzi; T. cruzi beta-gal in NIH3T3, luminescence, 90 h; inhibition, % (no concentration beside the values); actives 1.4% (n = 300,000); AID 1885;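 active means mean inhibition across valid replicates above about 55%, limit read from the data; inconclusive means mean below that limit but half or more replicates reach it; inactive means mean below it, under half of replicates reach it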;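 further: signal also drops with host cell toxicity which is not excluded here; higher percent means less beta-gal luminescence so fewer parasites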
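Incubation – ≥90 h infection period, 3 h prior cell attachment · System – NIH/3T3 fibroblasts plus reporter T. cruzi · Doses – compound pinned at 50 nL/well, DMSO · Read-out basis – percent inhibition of parasite-derived β-gal signal · Signal – luminescent β-galactosidase signal after 60 min lysis · Also added – 5000 T. cruzi trypomastigotes/well · Medium – Low-serum DMEM with 2% FBS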
JMJD2C inh: human JMJD2C demethylase inhibition; actives 0.069% (n = 330,000); Q9H3R0; GST-JMJD2C(1-420) H3K9me3 demethylation, DELFIA europium; inhibition, % at 2.35 µM; AID 2099;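 active means more than half of a compound's replicate wells show inhibition beyond 50%, single wells judged on their own value; inconclusive means some, but no more than half, of replicates pass 50% inhibition; inactive means no replicate passes 50% inhibition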;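 further: signal counts dimethyl H3K9 product captured on neutravidin plate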
Target sequence (Q9H3R0 1-420 limits assumed): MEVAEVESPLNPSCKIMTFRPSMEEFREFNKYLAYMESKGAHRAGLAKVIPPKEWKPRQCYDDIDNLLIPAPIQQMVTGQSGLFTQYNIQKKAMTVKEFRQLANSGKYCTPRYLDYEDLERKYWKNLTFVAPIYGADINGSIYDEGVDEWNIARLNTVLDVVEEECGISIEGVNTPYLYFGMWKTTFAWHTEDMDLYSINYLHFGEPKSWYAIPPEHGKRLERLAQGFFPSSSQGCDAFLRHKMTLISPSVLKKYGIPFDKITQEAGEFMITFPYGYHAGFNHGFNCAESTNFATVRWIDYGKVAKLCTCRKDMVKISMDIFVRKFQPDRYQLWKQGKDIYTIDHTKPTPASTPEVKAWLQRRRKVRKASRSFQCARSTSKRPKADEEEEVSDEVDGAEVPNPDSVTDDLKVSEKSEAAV
PP5 primary: blocks human protein phosphatase 5 activity; P53041; purified PP5c, OMFP substrate fluorescence; inhibition, % at 6.7 µM; actives 0.18% (n = 320,000);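 active means inhibition above the campaign's mean inhibition across all tested compounds plus 3 SD, cut at about 9.5% in these data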
Numbers stand for hits; . = inactive; ? = inconclusive; / = no result shown. Only some compounds are listed: those with a hit (about 2.4% of all), similar ones and a draw of the others.

SMILES	pCIP destab	Fh CTSL1 inh	Cardio protect	T cruzi repl	JMJD2C inh	PP5 primary
CCn1c(O)c(/C=N/N=C2CCCC2)c2ccc(C3=NNC(=O)CC3)cc21	.	.	57.1	.	.	.
COCCCN(Cc1ccco1)C(=O)c1cc2c(s1)-c1ccc(Cl)cc1S(=O)(=O)C2	.	.	.	.	.	.
Cc1cc2c(cc(C(=O)OC(C(=O)NCc3ccco3)C(C)C)n2C)o1 (stereo not drawn)	.	24	.	.	.	.
c1ccc2cc(OCCCn3ccnc3)ccc2c1	.	.	.	62.8	.	.
CCN1CCN(c2ccc(S(=O)(=O)N3CCOCC3)cc2NC(=O)/C=C/c2ccc([N+](=O)[O-])cc2)CC1	/	.	.	.	.	.
CCCCCCCNC(=O)C1(CC2CC(c3ccc(Cl)cc3)=NO2)CCN(C(=O)OC(C)(C)C)CC1 (stereo not drawn)	.	.	.	.	.	.
CCCCCN(C(=O)CCC(=O)OCC(=O)c1c(C)cc(C)cc1C)c1c(N)n(CCCC)c(=O)[nH]c1=O	/	.	.	.	.	.
CCOc1ccc(-n2c(-c3ccccc3)c[n+]3c2CCCCC3)cc1	.	.	.	60.0	.	.
CCN(CC)CCSc1nnc2c3cc(C)ccc3n(Cc3ccccc3)c2n1	.	.	.	58	.	.
CCOC(=O)CNC(=O)c1ccc(Br)s1	.	.	.	.	.	.
CCc1c(C#N)c(SCCC(=O)Nc2ccc(F)cc2)nc2c1C(=O)CC(C)(C)C2	.	.	.	56.2	.	.
N/C(=N/OC(=O)c1cccc([N+](=O)[O-])c1)c1cccc([N+](=O)[O-])c1	.	.	.	.	.	.
Cc1ccc(NC(=O)CN2C(=O)NC(Cc3ccccc3)C2=O)cc1Cl (stereo not drawn)	/	/	.	/	.	.
CN(CCCNC(=O)c1cc2c(Cl)nc3ccccc3c2s1)Cc1ccccc1	.	.	.	69	.	.
CC(=O)Nc1ccc(S(=O)(=O)N2CC3(C)CC2CC(C)(C)C3)cc1 (stereo not drawn)	.	.	.	.	.	.
O=C(Nc1ccc(Nc2ccccc2)cc1)c1ccc(Cl)cc1	/	.	.	.	.	.
O=C(Nc1nncs1)C1CC(=O)N(CCc2ccc(F)cc2)C1 (stereo not drawn)	.	.	.	.	.	.
CCN1CCN(C(=O)CCc2nc3ccccc3c(=O)[nH]2)CC1	.	.	.	.	.	.
CCOC(=O)CN(C#N)c1nc(N(C)C)nc(N(C)C)n1	.	53.5	.	.	.	.
COc1cc2nc(Nc3ccc(C)c(Cl)c3)nc(N)c2cc1OC	.	.	.	.	.	.
COc1cc(/C=N/NC(=O)CNC(=O)c2ccco2)ccc1O	.	28.5	.	.	.	.
Cc1oc2c(O)c(O)ccc2c(=O)c1-c1ccccc1	.	.	68.9	.	?	.
O=C1c2ccccc2C(=O)c2c1oc(C(F)(F)F)c2C(=O)c1ccccc1	.	26	.	59	.	.
Cn1c(-n2c(CCCN3C(=O)c4ccccc4C3=O)nc3ccccc3c2=O)nc2ccccc21	.	.	101	.	.	.
O=C(NCc1ccc2c(c1)CCO2)Nc1cccc(C(F)(F)F)c1	.	.	.	.	.	.
SMILES	pCIP destab	Fh CTSL1 inh	Cardio protect	T cruzi repl	JMJD2C inh	PP5 primary
CCn1c(SCC(=O)c2ccccc2)nc2sc3c(c2c1=O)CCN(C)C3	.	.	.	64	.	.
CCn1c(CC(=O)Nc2ccc(F)cc2)nnc1SCC(=O)Nc1nnc(C)s1	.	.	.	.	.	.
CCN(CC)S(=O)(=O)c1ccc2oc(C(=O)N3CCc4ccccc4C3)c(C)c2c1	.	.	.	.	.	.
Cc1ccc(NC(=O)CSC2=NN3CCCC(=O)N=C3S2)cc1Cl	.	.	.	.	.	.
CCOC(=O)Cc1c(C)nc2c(-c3ccc(Cl)cc3)c[nH]n2c1=O	.	.	51.8	.	.	.
O=C(CCCSc1nc2sc3c(c2c(=O)[nH]1)CCC3)NCCO	.	.	87.6	.	.	.
CCOc1ccc(NCc2ccccc2OCc2cccc(F)c2)cc1	.	.	.	55.1	.	.
CCn1c(O)c(/C=N/N=C2CCCCC2)c2cc(C3=NNC(=O)CC3)ccc21	.	.	53.8	.	.	.
CCN(CC)C(=O)C1=C(C)N(CCCOC)C(=O)C(CC(=O)NCc2cccs2)C1 (stereo not drawn)	/	/	.	/	/	/
COc1ccc(C(C(=O)NC2CCCC2)N(C(=O)c2snc(-c3ccc(F)cc3)c2N)c2ccc(F)cc2)cc1 (stereo not drawn)	.	.	.	.	.	.
CC(C)N(CCn1c(SCC(=O)N2CC(=O)Nc3ccccc32)nc2ccccc2c1=O)C(C)C	.	.	.	69	.	.
CC(C)NC(=O)c1cnc(N2CCN(c3ccccn3)CC2)c2ccccc12	.	.	.	.	.	.
CCOc1ccc(NC(=O)c2c(NC(=O)CNCCN3CCOCC3)sc3c2CCC3)cc1	.	.	.	61	.	.
CC1Sc2ccc(S(=O)(=O)N3CCC(C(=O)NCc4ccccc4)CC3)cc2NC1=O (stereo not drawn)	.	.	.	.	.	.
O=C1OCCN1C(=O)[C@H]1[C@H](c2ccc([N+](=O)[O-])cc2)C(c2cccc(Cl)c2)=NN1c1ccc(Br)cc1	/	/	51.4	/	/	/
O=C(COC(=O)CCS(=O)(=O)c1ccccc1)NC(=O)c1ccc(OC(F)F)cc1	/	.	.	.	.	.
OC(COc1ccc(CNCCc2ccc(C(F)(F)F)cc2)cc1)CN1CCCCC1 (stereo not drawn)	.	.	.	58.6	.	.
COC(=O)c1ccc(NC(=O)C2C3C=CC(C3)C2C(=O)O)cc1 (stereo not drawn)	.	.	.	.	.	.
COc1cccc(NCc2cc3c(C(C)(C)C)nn(-c4ccccc4)c3[nH]c2=O)c1	.	.	.	.	.	.
O=C(N/N=C\c1ccc(-c2ccc([N+](=O)[O-])cc2)o1)C1COc2ccccc2O1 (stereo not drawn)	.	.	.	59.3	.	.
CC(C)(C)C1CCc2sc(C(=O)NNC(=O)CCl)cc2C1 (stereo not drawn)	.	/	.	67.2	.	/
COc1cc(Nc2nc3ccccc3n3nnnc23)cc(OC)c1OC	.	.	68.0	.	.	.
Cc1sc(NC(=O)Cc2ccc3c(c2)OCO3)nc1-c1ccc2c(c1)CCN2C(=O)c1ccccc1F	.	.	.	56	.	.
O=C(CCl)Nc1ccccc1Sc1ccc(Cl)cc1	.	20.8	.	.	.	.
OC[C@@H]1CN(Cc2ccc(-c3ccccc3)cc2)C[C@H](n2cnc3c(NC4CCC4)ncnc32)O1	/	/	.	/	/	/
Cc1ccc(-n2nnnc2C(Cl)(Cl)c2nnnn2-c2ccc(C)cc2)cc1	.	.	.	63.3	.	.
CC1=CC(C)(C)N2C(=O)C3(C(C#N)=C(N)Oc4cc(C)oc(=O)c43)c3cc(C)cc1c32 (stereo not drawn)	/	.	.	54.9	.	.
